Activity calls are given as the source filed them. The rule behind the calls is not given here.
Key:
Format in all cases: functional
L1210 [1] = assay: Antileukemic activity against mouse L1210 cells allografted in BDF1 mouse assessed as concentration required to give maximum increase in life span administered for 1 day
Summary of the method: (§1)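 Single-injection schedule: BDF1 mice received 10⁵ L-1210 cells i.p. and one dose on day 1 only, with compound dissolved in DMSO and made up in sterile saline. Survival was compared with controls. MED is the dose yielding 40% ILS; OD is the dose yielding maximal ILS.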

L1210 [2] = assay: Antileukemic activity against mouse L1210 cells allografted in BDF1 mouse
Summary of the method: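 BDF1 mice inoculated intraperitoneally with 10⁵ L-1210 cells. Compounds were dissolved in dimethyl sulfoxide and diluted with sterile physiological saline for injection. Dosing was either chronic (QD days 1-12) or a single injection on day 1. Read-out was increase in life span (ILS) relative to untreated controls.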

L1210 [3] = assay: Antileukemic activity against mouse L1210 cells allografted in BDF1 mouse assessed as concentration required to increase 40% life span administered for 1 day; summary of the method: as §1
L1210 [4] = assay: Antileukemic activity against mouse L1210 cells allografted in BDF1 mouse assessed as concentration required to give maximum increase in life span administered as continuous injection
Summary of the method: (§2)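 Chronic schedule: 10⁵ L-1210 cells given i.p. to BDF1 mice, then treatment once daily on days 1-12 with compound in DMSO diluted with sterile saline. Life span was compared with controls. MED is the dose giving 40% increase in life span; OD is the dose giving maximum ILS.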

L1210 [5] = assay: Chemotherapeutic index, ratio of antileukemic activity against mouse L1210 cells allografted in BDF1 mouse assessed as concentration required to give maximum increase in life span administered as continuous injection to antileukemic activity against mouse L1210 cells allografted in BDF1 mouse assessed as concentration required to increase 40% life span administered as continuous injection
Summary of the method: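 Chemotherapeutic index was taken as OD/MED on the chronic schedule (QD days 1-12) in BDF1 mice bearing 10⁵ i.p.-inoculated L-1210 cells. OD is the dose giving maximum increase in life span; MED is the dose giving 40% ILS versus controls. Compounds were given in DMSO diluted with saline.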

L1210 [6] = assay: Antileukemic activity against mouse L1210 cells allografted in BDF1 mouse assessed as concentration required to increase 40% life span administered as continuous injection; conditions: read-out: MED; summary of the method: as §2
L1210 [7] = assay: Antileukemic activity against mouse L1210 cells allografted in BDF1 mouse assessed as concentration required to increase 40% life span administered as qd for 12 days; summary of the method: as §2

SMILES: CC1=C(N2CC2)C(=O)C(CCCc2ccccc2)=C(N2CC2)C1=O
- log(1/C) (L1210 [1]): 3.6

SMILES: O=C1C(CCO)=C(N2CC2)C(=O)C(CCO)=C1N1CC1
- log(1/C) (L1210 [1]): 5.6

SMILES: COC(CO)C1=C(N2CC2)C(=O)C(C(CO)OC)=C(N2CC2)C1=O (stereo unspecified)
- Activity (L1210 [2]): Active

SMILES: CC1=C(N2CC2)C(=O)C(CCC(=O)N(C)C)=C(N2CC2)C1=O
- log(1/C) (L1210 [3]): 5.09
- log(1/C) (L1210 [1]): 4.84

SMILES: CO[C@@]12[C@H](COC(N)=O)C3=C(C(=O)C(C)=C(N)C3=O)N1C[C@@H]1N[C@@H]12 [MITOMYCIN]
- Activity (L1210 [4]): 2 mg/kg
- TI (L1210 [5]): 2.2
- minimal effective dose (L1210 [6]): 0.9 mg/kg

SMILES: CCOC(COC(N)=O)C1=C(N2CC2)C(=O)C(CC)=C(N2CC2)C1=O (stereo unspecified)
- log(1/C) (L1210 [3]): 5.4

SMILES: COC(COC(N)=O)C1=C(N2CC2)C(=O)C(C(COC(N)=O)OC)=C(N2CC2)C1=O (stereo unspecified)
- Activity (L1210 [2]): Active

SMILES: CC1=C(N2CC2)C(=O)C(C(C)C)=C(N2CC2)C1=O
- log(1/C) (L1210 [7]): 5.6

SMILES: O=C1C=C(N2CC2)C(=O)C(N2CC2)=C1N1CC1 [TRIAZIQUONE]
- Activity (L1210 [4]): 0.15 mg/kg
- TI (L1210 [5]): 1.8
- minimal effective dose (L1210 [6]): 0.082 mg/kg

SMILES: COC(CO[C@@H]1O[C@H](COC(C)=O)[C@@H](OC(C)=O)[C@H](OC(C)=O)[C@H]1OC(C)=O)C1=C(N2CC2)C(=O)C(C)=C(N2CC2)C1=O (stereo partly specified)
- Activity (L1210 [2]): Active

SMILES: COC(CO)C1=C(N2CC2)C(=O)C(C)=C(N2CC2)C1=O (stereo unspecified)
- log(1/C) (L1210 [7]): 6.9

SMILES: CCCC1=C(N2CC2)C(=O)C(CCOC(N)=O)=C(N2CC2)C1=O
- log(1/C) (L1210 [3]): 4.9

SMILES: CCC(COC(N)=O)C1=C(N2CC2)C(=O)C(C)=C(N2CC2)C1=O (stereo unspecified)
- log(1/C) (L1210 [1]): 5.2

SMILES: COC(COC(N)=O)C1=C(N2CC2)C(=O)C(C)=C(N2CC2)C1=O (stereo unspecified) [CARBOQUONE]
- Activity (L1210 [4]): 0.7 mg/kg
- TI (L1210 [5]): 5.4
- minimal effective dose (L1210 [6]): 0.13 mg/kg
